ChEMBL document CHEMBL3525976, “An unusual metabolic pathway of sipoglitazar, a novel antidiabetic agent: cytochrome P450-catalyzed oxidation of sipoglitazar acyl glucuronide” (Drug Metab Dispos, 2012)

Assays:
[1] = Drug level in human hepatic microsomes treated with 10 uM of [14C]Sipoglitazar after 6 hrs by LC-MS and LC-MS/MS analysis in presence of UDPGA; assay type: ADME, Liver
[2] = test system: Hepatocyte; test: Drug level in cryopreserved primary human hepatocytes treated with 10 uM of [14C]Sipoglitazar after 6 hrs by LC-MS and LC-MS/MS analysis; assay type: ADME, cell-based
Procedure, shortened: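 Cryopreserved human hepatocytes suspended in DMEM at 3 x 10⁵ viable cells/well with 10 μmol/L [14C]sipoglitazar, 37°C, 6 h. Stopped with acetonitrile and centrifuged; supernatant run on radio-HPLC (ODS column, acetonitrile/water/TFA gradient). Metabolites expressed as % of total radioactivity. Means of duplicates.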

[3] = Drug level in human hepatic microsomes treated with 10 uM of [14C]Sipoglitazar after 6 hrs by LC-MS and LC-MS/MS analysis in presence of NADPH and UDPGA; assay type: ADME, Liver
[4] = Drug level in human hepatic microsomes treated with 10 uM of [14C]Sipoglitazar after 6 hrs by LC-MS and LC-MS/MS analysis in presence of NADPH; assay type: ADME, Liver

Measured: Drug metabolism

O=C(O)CCc1cn(Cc2ccc(OCc3csc(-c4ccccc4)n3)cc2)nc1O
metabolite_detected: all assays above

CCOc1nn(Cc2ccc(O)cc2)cc1CCC(=O)O
metabolite_detected: all assays above
